# Assay results of several laboratories.
# Compare with care: the assays were run in different laboratories.
Compound,host,sample,route,dose,notes,AUC
CS(=O)(=O)CCC#N,human,plasma,oral,300 mg,"multiple doses, once daily",260000 ng·h/mL
CC(C)(C)OC[C@@H]1C(=O)NCCN1C(=O)C[C@H](N)Cc1cc(F)c(F)cc1F,human,plasma,oral,5 mg,"multiple doses, once daily, steady state",94.2 ng·h/mL
COc1cc(C(=O)NC2CCN(C)CC2)c(F)cc1Nc1ncc(C(F)(F)F)c(Oc2cccc3c2C(=O)N(C)C3)n1,human,plasma,oral,50 mg,"multiple doses, once daily, steady state, patients",4.89 µM·h
CS(=O)(=O)CCNCc1ccc(-c2ccc3ncnc(Nc4ccc(OCc5cccc(F)c5)c(Cl)c4)c3c2)o1,human,serum,oral,1250 mg,"single dose, fed",27300 ng·h/mL
COc1cc(C(=O)NC2CCN(C)CC2)c(F)cc1Nc1ncc(C(F)(F)F)c(Oc2cccc3c2C(=O)N(C)C3)n1,human,plasma,oral,200 mg,"multiple doses, once daily, steady state, patients",43.7 µM·h
COc1ccc(Oc2cc(N(C)CCOc3ccc(CC4SC(=O)NC4=O)cc3)ncn2)cc1 (stereo not shown),male human,plasma,oral,0.5 mg,"multiple doses, once daily, steady state",333 ng·h/mL
C[C@@H](c1ccc2nccn2c1)n1nnc2ncc(-c3cnn(C)c3)nc21,human,plasma,oral,600 mg,,12800 ng·h/mL
NS(=O)(=O)NCCNc1nonc1C(=NO)Nc1ccc(F)c(Br)c1,human,plasma,oral,50 mg,"multiple doses, once daily, steady state, patients",1.58 µM·h
Cn1c(=O)oc2ccc(-c3ccc(C[C@@H](C#N)NC(=O)[C@@H]4CNCCCO4)cc3)cc21,male human,plasma,oral,65 mg,"single dose, healthy volunteers",24.7 µM·h
Cc1ccc(C(=O)N(CCCN)[C@@H](c2oc3cc(Cl)ccc3c(=O)c2Cc2ccccc2)C(C)C)cc1,human,plasma,intravenous,2 mg/m²,"single dose, patients, infusion",2520 ng·h/mL
